# Source: PubChem BioAssay (several laboratories)
# Most compounds without a hit are left out; they make up all but 1.6% or so of the library.
# PKD1 kinase inh = inhibitors of human PKD1 kinase, biochemical, fluorescence polarization | 200,000 tested, 0.056% active | inhibition, % (no concentration beside the values) | PKD1 kinase fluorescence polarization assay | Serine/threonine-protein kinase D1 (Homo sapiens), Q15139; in the data active = inhibition above about 50%
# HSV replic up = enhancers of HSV replication in host cells, fold increase, host cell viability. HSV replication augmentation in cells. maximum fold increase. 220,000 tested, 0.005% active; in the data active = maximum fold increase above about 1.5; inconclusive = no clear call, values can overlap the other calls; tested in PC3 cells
# NCF1 inh = p47phox/p22phox peptide binding inhibitors, primary screen, biochemical, uHTS, NADPH oxidase regulatory subunit; fluorescence polarization, 2 h; inhibition, % at 24.7 µM; 220,000 tested, 0.53% active;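 active = inhibition above about 30%, limit read from the data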;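 also: 0% = p47phox with labelled peptide and 100% = labelled peptide alone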
# ABCG2 inh = ABCG2 efflux pump inhibitors, primary screen, multiplex with ABCB1, IgMXP3 cells, flow cytometry; inhibition, % at 6.6 µM; JC-1 efflux; Broad substrate specificity ATP-binding cassette transporter ABCG2 (Homo sapiens), Q9UNQ0; 190,000 tested, 0.1% active;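 active = inhibition above 80%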;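 also: 0% = DMSO and 100% = nicardipine control wells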
#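 Test system: ABCG2 IgMXP3 and barcoded ABCB1 CCRF-Adr cell mix; Schedule: cells with compound and JC-1, 10 min at 25 °C, rotating, no wash; Technique: flow cytometry of retained JC-1 fluorescence; Measure: % inhibition of efflux relative to nicardipine and DMSO; Controls: nicardipine high and DMSO low controls.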
# PHOSPHO1 inh = PubChem AID 1565 | inhibition, % at 13.3 µM | recombinant PHOSPHO1, absorbance phosphatase assay | Phosphoethanolamine/phosphocholine phosphatase (Homo sapiens), Q8TCT1 | 290,000 tested, 1.1% active; in the data active = inhibition above about 60%
# ABCB1 block = ABCB1 efflux pump inhibitors, primary screen, cell-based, multiplex, flow cytometry, ABCG2 counter-screen | ATP-dependent translocase ABCB1 (Homo sapiens), P08183 | CCRF-Adr cells, JC-1 efflux | inhibition, % at 6.6 µM | 190,000 tested, 0.067% active; in the data active = inhibition above about 40%;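 also: 0% = vehicle and 100% = reference inhibitor; higher value means more JC-1 retained so stronger ABCB1 efflux block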
# Target sequence (P08183 whole entry, looked up): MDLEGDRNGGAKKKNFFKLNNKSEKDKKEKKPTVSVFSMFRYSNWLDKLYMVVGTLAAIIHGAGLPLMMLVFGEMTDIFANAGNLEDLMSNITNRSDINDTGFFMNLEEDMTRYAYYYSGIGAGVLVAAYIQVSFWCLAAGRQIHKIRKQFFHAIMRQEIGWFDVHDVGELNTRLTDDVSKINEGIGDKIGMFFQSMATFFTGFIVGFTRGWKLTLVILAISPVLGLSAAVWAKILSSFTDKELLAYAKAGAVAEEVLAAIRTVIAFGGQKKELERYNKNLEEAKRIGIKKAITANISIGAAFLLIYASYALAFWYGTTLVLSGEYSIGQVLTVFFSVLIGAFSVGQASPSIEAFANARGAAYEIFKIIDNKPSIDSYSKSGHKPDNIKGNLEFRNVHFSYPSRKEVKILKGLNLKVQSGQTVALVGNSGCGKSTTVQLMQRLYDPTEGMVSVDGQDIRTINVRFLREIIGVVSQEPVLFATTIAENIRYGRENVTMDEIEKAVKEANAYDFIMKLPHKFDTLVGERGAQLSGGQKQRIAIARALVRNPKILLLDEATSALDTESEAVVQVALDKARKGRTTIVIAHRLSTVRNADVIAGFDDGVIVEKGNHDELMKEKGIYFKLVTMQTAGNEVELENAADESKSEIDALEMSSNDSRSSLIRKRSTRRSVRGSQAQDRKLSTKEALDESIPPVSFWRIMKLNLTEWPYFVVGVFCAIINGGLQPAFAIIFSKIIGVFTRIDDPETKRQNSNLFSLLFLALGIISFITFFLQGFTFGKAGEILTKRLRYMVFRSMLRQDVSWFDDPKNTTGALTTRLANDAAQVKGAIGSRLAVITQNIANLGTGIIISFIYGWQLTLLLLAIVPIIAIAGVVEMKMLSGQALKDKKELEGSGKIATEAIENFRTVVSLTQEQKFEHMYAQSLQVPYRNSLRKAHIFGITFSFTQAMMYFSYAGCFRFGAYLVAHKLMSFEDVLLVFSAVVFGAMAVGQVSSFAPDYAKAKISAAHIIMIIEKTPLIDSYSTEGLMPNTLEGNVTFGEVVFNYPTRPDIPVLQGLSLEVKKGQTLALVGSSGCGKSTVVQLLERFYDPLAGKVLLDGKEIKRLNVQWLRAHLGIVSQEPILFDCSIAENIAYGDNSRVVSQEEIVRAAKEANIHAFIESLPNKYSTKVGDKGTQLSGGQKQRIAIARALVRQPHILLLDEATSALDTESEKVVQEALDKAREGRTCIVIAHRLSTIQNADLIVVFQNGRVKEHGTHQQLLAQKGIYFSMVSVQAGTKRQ
# Numbers without * were called inactive; i = inactive; ? = inconclusive; nt = no result shown; + = active, no number.
SMILES,PKD1 kinase inh,HSV replic up,NCF1 inh,ABCG2 inh,PHOSPHO1 inh,ABCB1 block
Cc1ccc(NC(=O)CCNC(=O)Cn2cnc3ccccc3c2=O)cc1F,nt,nt,nt,nt,31,nt
O=C(C1CCOCC1)N1CCCC(N2CCN(c3cccc(C(F)(F)F)c3)CC2)C1 (stereo not drawn),nt,nt,nt,nt,23,nt
Cc1ccc(-c2nn(-c3ccccc3)cc2CO)cc1,nt,nt,nt,nt,34,nt
COCCn1c(C)cc(C(=O)CSc2nncn2-c2ccccc2)c1C,-2,i,-13,57,95*,1
c1ccc(OCc2nnc3sc(-c4cccs4)nn23)cc1,5,i,-8,-1,61*,0
Cc1cc(-c2ccc(Br)s2)nc(-n2cccc2)n1,-7,i,-19,2,43,0
O=C(NNC(=O)c1c(O)c2ccccc2[nH]c1=O)c1ccccc1Br,nt,nt,nt,nt,27,nt
COCC(C)n1c(C)cc(C(=O)CSc2ncccn2)c1C (stereo not drawn),-2,i,3,0,-50,0
CC(C)=C(NC(=O)c1ccccc1)C(=O)NCCc1nc2ccccc2[nH]1,nt,nt,nt,nt,64*,nt
Cc1ccccc1OCc1nnc(SCC(=O)NCc2ccco2)n1C,0,i,+,2,36,0
O=C(COc1cc2oc(=O)cc(-c3ccccc3)c2cc1Cl)NCCN1CCOCC1,nt,nt,nt,nt,22,nt
Cn1nc(CC(=O)Nc2ccc(N3CCN(C(=O)OC(C)(C)C)CC3)cc2)c2ccccc2c1=O,4,nt,31*,30,-7,2
CN(CCCC1CCCC1)C(=O)CC1C(=O)NCCN1Cc1ccc(F)cc1 (stereo not drawn),nt,nt,nt,nt,33,nt
Cc1c([N+](=O)[O-])c(C(=O)Sc2ccc(Br)cc2)nn1C,nt,i,39*,nt,34,nt
CCC(C)(C)C1CCc2c(sc(N)c2C(N)=O)C1 (stereo not drawn),-6,i,-11,1,-32,0
S=C(NCc1ccco1)Nc1ccc(Cl)c(Cl)c1,-3,i,-30,6,72*,1
CC1Cc2c([nH]c3ccccc23)C2c3ccccc3CN12 (stereo not drawn),nt,nt,nt,nt,18,nt
CC(C)Oc1ccc(CNC(=S)N/N=C/c2ccc([N+](=O)[O-])cc2)cc1,-3,i,-13,0,74*,0
O=C1NCCN1c1ccc(CN2CCN(C3CCCCC3)C(CCO)C2)cc1 (stereo not drawn),3,i,64*,-2,14,0
CN1CCN(C(=O)C2CCCN(S(=O)(=O)c3ccc(Br)cc3)C2)CC1 (stereo not drawn),nt,nt,nt,nt,27,nt
Cc1cccc(CS(=O)(=O)Cc2ccc(C(=O)NC3CCCC3)o2)c1,nt,nt,nt,nt,47,nt
COCCCn1c(-c2ccc(Cl)cc2)n[nH]c1=S,-8,i,-11,4,98*,0
Cc1c(C)n(C(=O)CSc2nccn2C)c2ccccc12,0,i,0,27,61*,0
O=C(CCN1CCCO1)NC1CCCc2c1cnn2-c1ccccc1F (stereo not drawn),nt,nt,nt,nt,12,nt
O=C(O)CCNc1cc(N2CCN(C(=O)c3ccco3)CC2)c2noc3c2c1C(=O)c1ccccc1-3,nt,nt,nt,nt,27,nt
SMILES,PKD1 kinase inh,HSV replic up,NCF1 inh,ABCG2 inh,PHOSPHO1 inh,ABCB1 block
CCOC(=O)c1noc(C)c1C(=O)Nc1nccs1,1,i,-5,11,24,2
COC(c1ccccc1)c1nnc(CCC(=O)NCCC(C)C)o1 (stereo not drawn),-4,i,-11,-2,2,-2
CCOC(=O)C1CCN(C(c2cc3ccc(C)cc3[nH]c2=O)c2nnnn2C2CCCCC2)CC1 (stereo not drawn),-3,i,-9,9,92*,11
CCCN1C(=O)/C(=c2\s/c(=C3\C=Cc4ccccc4N3CC)c(=O)n2-c2ccccc2)SC1=S,-9,i,70*,3,-11,0
Cn1c(C(=O)NCc2ccccc2)cc2oc3ccccc3c21,-1,i,31*,1,18,0
O=C(Nc1nnc(-c2ccccc2F)s1)c1cccnc1,-9,i,73*,4,58,-1
CCC(C)[C@H](N)c1nnc(SCC(=O)c2ccc(Cl)cc2)o1 (stereo partly drawn),1,i,-7,0,79*,0
COC(=O)c1ccccc1NC1=C/C(=N\S(=O)(=O)c2cccs2)c2ccccc2C1=O,-8,i,183*,-1,38,0
c1ccc2c(c1)ncn2Cc1nnc2sc(-c3ccc4c(c3)OCO4)nn12,-2,i,-14,2,67*,1
Cc1cc(C(=O)CSc2n[nH]c(N)n2)c(C)n1C1CC1,0,i,-34,2,96*,0
CCc1ccc(NC(=O)Cn2cnc3c(=O)n(C)c(=O)n(C)c32)cc1,4,i,-2,9,0,1
Nc1c(O)ccc2c1C(=O)c1ccccc1C2=O,47,i,80*,64,-4,-1
O=C(NNC(=O)C1CCN(Cc2ccc(F)cc2Cl)CC1)Nc1ccc([N+](=O)[O-])cc1,-2,i,-2,9,32,2
COc1ccc2cc(C(c3nnnn3CCc3ccccc3)N3CCCC(C)C3)c(=O)[nH]c2c1 (stereo not drawn),-5,i,-20,2,82*,1
COc1ccc(OCc2n[nH]c(=S)o2)cc1,4,i,-8,5,88*,0
O=C(OCc1nc2ccc(Cl)cc2n1CCO)c1ccc(O)cc1,-3,i,-6,13,-32,0
CCOC(=O)c1c(-c2ccc(C)s2)csc1N,1,i,-16,-1,-92,0
CCCCCSc1nnc(-c2cc(Br)ccc2N)c(=O)[nH]1,2,i,-12,2,95*,0
Cc1ccc(C2(CCNCc3ccc(N(C)C)cc3)CCOC(C(C)C)C2)cc1 (stereo not drawn),3,i,-8,7,64*,2
Cc1ccccc1Cn1cc(NC(=O)CSc2nc3c(c(C(F)(F)F)n2)CCc2ccccc2-3)cn1,-5,i,-13,0,-9,0
COC(=O)c1ccc(CSc2nnc(Nc3ccccc3OC)s2)o1,-7,i,4,3,67*,0
CCOC(=O)C1(Cc2cccc(Cl)c2)CCCN(C(=O)c2ccc(C)nc2)C1 (stereo not drawn),-3,i,-1,2,63*,0
CCCCn1c(CN2CCN(c3ccccc3)CC2)nc2c1c(=O)n(C)c(=O)n2C,-12,i,-4,0,-22,0
CSCCC(NC(=O)c1cc(C)oc1C)C(=O)O (stereo not drawn),6,i,-17,1,90*,0
CC(=O)N1C(=O)C2(C(C#N)=C(N)Oc3n[nH]c(-c4ccccn4)c32)c2ccccc21 (stereo not drawn),3,nt,151*,1,19,0
